Measurements as given in ChEMBL document CHEMBL4033799, “Stable and Long-Lasting, Novel Bicyclic Peptide Plasma Kallikrein Inhibitors for the Treatment of Diabetic Macular Edema” (J Med Chem, 2018).
pKi: −log10 of the molar value. *1 amine or outer side, *2 acyl side, *3 side chain or, on linkers, in order; H or OH if unused. Where a SMILES comes first, the peptide text is derived from it. Bridges are numbered along the chain shown (N, C = ends). TBMB = c1c(C[*:1])cc(C[*:3])cc1C[*:2]

Key:
Rattus norvegicus [1] = assay: Antiinflammatory activity in Sprague-Dawley rat assessed as inhibition carrageenan-induced paw edema at 30 mg/kg, ip pretreated for 15 mins followed by carrageenan challenge measured at 2 hrs post carrageenan challenge; assay type: functional
Outline: (§1)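 Male Sprague-Dawley rats received peptide IP (30, 10 or 3 mg/kg), or indomethacin IP at 5 mg/kg, 15 min before subplantar carrageenan. Paw volume was followed over time against a vehicle group.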

Rattus norvegicus [2] = assay: Antidiabetic activity in STZ-induced diabetic Brown-Norway rat model assessed as reduction in retinal vascular leakage at 100 ug/eye administered via ivt measured at 4 weeks post diabetes onset relative to control; assay type: functional
Outline: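 Diabetes was induced with STZ in male Brown-Norway rats. Peptide was given intravitreally at 100 μg/eye. Retinal vascular permeability was read as FITC-BSA extravasation 4 weeks after diabetes onset and compared with vehicle-treated diabetic rats. A soluble VEGF-trap served as positive control.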

Rattus norvegicus [3] = assay: Antiinflammatory activity in Sprague-Dawley rat assessed as inhibition carrageenan-induced paw edema at 30 mg/kg, ip pretreated for 15 mins followed by carrageenan challenge measured at 1 hr post carrageenan challenge; assay type: functional; outline: as §1
Rattus norvegicus [4] = assay: Antiinflammatory activity in Sprague-Dawley rat assessed as inhibition carrageenan-induced paw edema at 30 mg/kg, ip pretreated for 15 mins followed by carrageenan challenge measured at 4 hrs post carrageenan challenge; assay type: functional; outline: as §1
Plasma [5] = assay: Anti-coagulating activity in factor 8-deficient human plasma assessed as increase in coagulation time at 10 uM by aPTT assay; assay type: functional
Outline: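 Clotting time measured on a coagulation analyzer using actin FS, 0.025 M CaCl2, FVIII-deficient human plasma and Owren's Veronal Buffer pH 7.35, run per the manufacturer's instructions. Peptide tested from zero (vehicle) up to 10 μM. Each point is the mean ± SD of triplicates.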

Plasma [6] = assay: Stability in rat plasma at 50 uM incubated for 2 days by MALDI-TOF analysis; assay type: ADME, cell-free; settings: 48 h
Outline: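 Qualitative stability test. 1 mM DMSO stock diluted into citrated rat plasma to 50 μM and held at 37 °C for up to 2 days. Aliquots at time points quenched in 1:1 acetonitrile/methanol and centrifuged. Supernatant mixed with 30 mM ammonium bicarbonate. Parent mass and protease metabolites detected by MALDI-TOF.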

[7] = Aqueous solubility of the compound in buffer; assay type: physicochemical
Plasma kallikrein [8] = target: Plasma kallikrein (Rattus norvegicus, UniProt P14272); assay: Inhibition of recombinant Sprague-Dawley rat plasma kallikrein using fluorogenic H-Pro-Phe-Arg-AMC peptide as substrate preincubated for 15 mins followed by substrate addition measured by fluorescence-based assay; settings: read-out: Ki(app)
Sequence of Plasma kallikrein (Rattus norvegicus, UniProt P14272) (P14272 20-390 limits assumed): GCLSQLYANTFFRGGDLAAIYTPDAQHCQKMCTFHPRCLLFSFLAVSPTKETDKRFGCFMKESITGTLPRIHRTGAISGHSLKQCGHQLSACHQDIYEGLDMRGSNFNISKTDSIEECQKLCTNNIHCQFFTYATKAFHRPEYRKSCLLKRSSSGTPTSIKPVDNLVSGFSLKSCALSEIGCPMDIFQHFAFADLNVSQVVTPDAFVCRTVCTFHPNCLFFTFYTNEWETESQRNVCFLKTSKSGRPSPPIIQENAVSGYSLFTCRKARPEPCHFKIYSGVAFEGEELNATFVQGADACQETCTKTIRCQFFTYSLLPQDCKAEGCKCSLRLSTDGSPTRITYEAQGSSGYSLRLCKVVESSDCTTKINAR
Sequence of Plasma kallikrein (Rattus norvegicus, UniProt P14272) (P14272 391-638 limits assumed): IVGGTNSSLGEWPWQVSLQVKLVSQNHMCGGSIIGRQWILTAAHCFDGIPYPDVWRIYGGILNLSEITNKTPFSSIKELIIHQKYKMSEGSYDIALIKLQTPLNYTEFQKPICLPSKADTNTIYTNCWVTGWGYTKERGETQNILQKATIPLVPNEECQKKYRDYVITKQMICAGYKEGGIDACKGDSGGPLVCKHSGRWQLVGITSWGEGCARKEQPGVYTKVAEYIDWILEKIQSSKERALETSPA

Plasma kallikrein [9] = target: Plasma kallikrein (Homo sapiens, UniProt P03952); assay: Inhibition of human plasma kallikrein using fluorogenic H-Pro-Phe-Arg-AMC peptide as substrate preincubated for 15 mins followed by substrate addition measured by fluorescence-based assay; settings: read-out: Ki(app)
Sequence of Plasma kallikrein (Homo sapiens, UniProt P03952) (P03952 20-390 limits assumed): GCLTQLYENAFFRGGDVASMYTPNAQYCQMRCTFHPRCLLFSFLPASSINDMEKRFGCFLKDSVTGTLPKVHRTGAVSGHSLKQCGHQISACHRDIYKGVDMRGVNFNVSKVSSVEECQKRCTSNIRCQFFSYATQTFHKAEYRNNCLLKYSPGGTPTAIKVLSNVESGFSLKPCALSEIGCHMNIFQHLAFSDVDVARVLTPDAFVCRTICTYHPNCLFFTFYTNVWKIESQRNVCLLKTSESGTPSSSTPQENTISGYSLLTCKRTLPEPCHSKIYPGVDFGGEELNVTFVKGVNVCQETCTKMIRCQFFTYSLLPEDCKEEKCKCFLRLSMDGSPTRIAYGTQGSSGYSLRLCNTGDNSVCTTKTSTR
Sequence of Plasma kallikrein (Homo sapiens, UniProt P03952) (P03952 391-638 limits assumed): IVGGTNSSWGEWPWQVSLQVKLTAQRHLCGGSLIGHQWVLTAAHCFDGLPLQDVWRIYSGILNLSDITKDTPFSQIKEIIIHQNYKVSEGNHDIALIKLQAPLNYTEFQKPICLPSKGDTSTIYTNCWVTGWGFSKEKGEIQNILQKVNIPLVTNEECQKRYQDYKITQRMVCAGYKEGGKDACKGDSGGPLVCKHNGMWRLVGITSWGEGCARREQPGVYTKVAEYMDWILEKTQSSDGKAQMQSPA

With `CC(=O)N[C@H]1CSCc2cc3cc(c2)CSC[C@H](NC(=O)[C@H](CCCCNC(=N)N)NC(=O)[C@H](Cc2ccc(O)cc2)NC(=O)[C@@H]2CCN2C(=O)[C@H](Cc2ccccc2)NC(=O)[C@H](CO)NC1=O)C(=O)N[C@@H](C)CN[C@@H](Cc1cnc[nH]1)C(=O)N[C@@H](CCC(N)=O)C(=O)N[C@@H](CC(=O)O)C(=O)N[C@@H](CC(C)C)C(=O)N[C@H](C(=O)O)CSC3` the inhibition in vivo at 30 mg/kg (Rattus norvegicus [1]) was 52%, the “inhibition (INH)” value (Rattus norvegicus [2]) was 30% and the inhibition in vivo at 30 mg/kg (Rattus norvegicus [3]) was 90%. For the same molecule, the inhibition in vivo at 30 mg/kg (Rattus norvegicus [4]) was 32% and the Activity (Plasma [5]) was 15%.

With `CC(C)C[C@@H]1NC(=O)[C@@H]2CCCN2C(=O)[C@H](C)NC(=O)[C@H](CC(=O)O)NC(=O)[C@H](Cc2c[nH]c3ccccc23)NC(=O)[C@@H]2CCCN2C(=O)[C@@H]2CSCc3cc(cc(c3)CSC[C@@H](C(=O)N[C@@H](C)C(=O)O)NC1=O)CSC[C@H](NC(=O)[C@H](C)N)C(=O)N[C@@H](CC(N)=O)C(=O)N[C@@H]([C@@H](C)O)C(=O)N[C@@H](Cc1c[nH]c3ccccc13)C(=O)N[C@@H](CC(N)=O)C(=O)N1CCC[C@H]1C(=O)N[C@@H](Cc1c[nH]c3ccccc13)C(=O)N2` (H-ACNTWNPWCPWDAPLCA-OH; linker 2-9-16 via TBMB) the Stability (Plasma [6]) was “Unstable”, the solubility [7] was “Insoluble” and the pKi (Plasma kallikrein [8]) was 9.40. The pKi (Plasma kallikrein [9]) was 8.64.
